# Structures can show the parent of a compound that is named as a salt.
# How the values were obtained:
# [1] = Antiaggregatory activity in pig platelets assessed as inhibition of platelet-activating factor-induced platelet aggregation after 5 mins; assay type: functional, cell-based; conditions: Sus scrofa
# In short: (§1)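 Pig blood (6 pigs) was spun at 1000 rpm for 10 min to give PRP, then 1500 rpm for 10 min to give PPP. PRP was adjusted to 2×10^8 platelets/ml with autologous PPP. Compound (final 100 µM to 0.001 µM, diluted in NS) or NS was added before agonist: ADP 10 µM, AA 350 µM or PAF 0.1 µM final. Aggregation was read optically at 37 °C for 5 min, in sixplicate. IC50 came from the concentration–inhibition curve.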
# [2] = Antiaggregatory activity in pig platelets assessed as inhibition of adenosine diphosphate-induced platelet aggregation after 5 mins; assay type: functional, cell-based; conditions: Sus scrofa; in short: as §1
# [3] = Antiaggregatory activity in pig platelets assessed as inhibition of arachidonic acid-induced platelet aggregation after 5 mins; assay type: functional, cell-based; conditions: Sus scrofa; in short: as §1
# Rattus norvegicus [4] = assay: Antithrombotic activity in Wister rat assessed as reduction of thrombus weight at 10 nmol/kg, po (reference value: 31.87 +/- 1.71 mg); assay type: functional
# Rattus norvegicus [5] = assay: Antithrombotic activity in Wister rat assessed as reduction of thrombus weight at 10 nmol/kg, po (reference value: 28.21 +/- 1.11 mg); assay type: functional
# [6] = Antiplatelet activity in rabbit platelets assessed as inhibition of collagen-induced platelet aggregation; assay type: functional, cell-based; conditions: Oryctolagus cuniculus
# Rattus norvegicus [7] = assay: Antithrombotic activity in Wister rat assessed as reduction of thrombus weight at 1 nmol/kg, po (reference value: 31.87 +/- 1.71 mg); assay type: functional
# Rattus norvegicus [8] = assay: Antithrombotic activity in Wister rat assessed as reduction of thrombus weight at 160 to 165 umol/kg, po (reference value: 31.87 +/- 1.71 mg); assay type: functional
# Rattus norvegicus [9] = assay: Antithrombotic activity in Wister rat assessed as reduction of thrombus weight at 0.1 nmol/kg, po (reference value: 31.87 +/- 1.71 mg); assay type: functional
# Rattus norvegicus [10] = assay: Antithrombotic activity in Wister rat assessed as reduction of thrombus weight at 0.01 nmol/kg, po (reference value: 31.87 +/- 1.71 mg); assay type: functional
# Rattus norvegicus [11] = assay: Antithrombotic activity in po dosed Wister rat assessed as reduction of thrombus weight; assay type: functional, organism-based
Structure (SMILES),IC50 [1],IC50 [2],IC50 [3],Activity (Rattus norvegicus [4]),Activity (Rattus norvegicus [5]),IC50 [6],Activity (Rattus norvegicus [7]),Activity (Rattus norvegicus [8]),Activity (Rattus norvegicus [9]),Activity (Rattus norvegicus [10]),Activity (Rattus norvegicus [11])
Cc1nc(C(=O)NNC(=O)[C@@H](NC(=O)OC(C)(C)C)C(C)C)cc2c1[nH]c1ccccc12,50 µM,156 µM,3.7 µM,24.01 mg,24.01 mg,–,–,–,–,–,–
Cc1nccc2c1[nH]c1cc(O)ccc12 [HARMOL HYDROCHLORIDE],–,–,–,–,–,130 µM,–,–,–,–,–
Cc1nc(C(=O)NNC(=O)[C@@H](N)Cc2c[nH]c3ccccc23)cc2c1[nH]c1ccccc12,19.3 µM,28.9 µM,8.7 µM,–,–,–,24.56 mg,–,–,–,–
Cc1nc(C(=O)NNC(=O)[C@@H](N)Cc2cnc[nH]2)cc2c1[nH]c1ccccc12,42.5 µM,25.7 µM,0.2 µM,–,–,–,18.1 mg,–,–,–,–
Cc1nc(C(=O)NNC(=O)[C@@H]2CCCN2)cc2c1[nH]c1ccccc12,44.5 µM,48.7 µM,5.8 µM,–,–,–,24.37 mg,–,–,–,–
CC1=NCCc2c1[nH]c1cc(O)ccc21 [HARMALOL],–,–,–,–,–,130 µM,–,–,–,–,–
Cc1nc(C(=O)NNC(=O)[C@H](Cc2ccc(O)cc2)NC(=O)OC(C)(C)C)cc2c1[nH]c1ccccc12,12.7 µM,152 µM,13 µM,23.73 mg,21 mg,–,–,–,–,–,–
Cc1nc(C(=O)NNC(=O)[C@H](CO)NC(=O)OC(C)(C)C)cc2c1[nH]c1ccccc12,119 µM,276 µM,19.9 µM,21.1 mg,18.67 mg,–,–,–,–,–,–
CSCC[C@H](N)C(=O)NNC(=O)c1cc2c([nH]c3ccccc32)c(C)n1,13.4 µM,58.9 µM,4.7 µM,–,–,–,23.43 mg,–,–,–,–
CC[C@H](C)[C@H](N)C(=O)NNC(=O)c1cc2c([nH]c3ccccc32)c(C)n1,5.6 µM,74 µM,3.6 µM,–,–,–,23.12 mg,–,–,–,–
Cc1nc(C(=O)NNC(=O)[C@@H](N)[C@@H](C)O)cc2c1[nH]c1ccccc12,20.9 µM,24.8 µM,5.2 µM,–,–,–,23.65 mg,–,–,–,–
Cc1nc(C(=O)NNC(=O)[C@@H]2CCCN2C(=O)OC(C)(C)C)cc2c1[nH]c1ccccc12,134 µM,166 µM,20.6 µM,23.04 mg,20.39 mg,–,–,–,–,–,–
Cc1nc(C(=O)NNC(=O)[C@H](CC(=O)OCc2ccccc2)NC(=O)OC(C)(C)C)cc2c1[nH]c1ccccc12,196 µM,117 µM,5.2 µM,21.44 mg,18.97 mg,–,–,–,–,–,–
Cc1nc(C(=O)NN)cc2c1[nH]c1ccccc12,92.8 µM,110 µM,32.9 µM,26.66 mg,–,–,–,–,–,–,–
Cc1nc(C(=O)NNC(=O)[C@H](C)NC(=O)OC(C)(C)C)cc2c1[nH]c1ccccc12,162 µM,118 µM,20 µM,22.67 mg,20.06 mg,–,–,–,–,–,–
COc1ccc2c3c([nH]c2c1)C(C)=NCC3 [HARMALINE],–,–,–,–,–,130 µM,–,–,–,–,–
Cc1nc(C(=O)NNC(=O)[C@H](CC(C)C)NC(=O)OC(C)(C)C)cc2c1[nH]c1ccccc12,1.2 µM,31.6 µM,3.2 µM,23.8 mg,21.06 mg,–,–,–,–,–,–
COc1ccc2c(c1)[nH]c1c(C)nccc12 [HARMINE],–,–,–,–,–,130 µM,–,–,–,–,–
CC(=O)Oc1ccccc1C(=O)O [ASPIRIN],–,–,–,–,–,–,–,18.86 mg,–,–,–
Cc1nc(C(=O)NNC(=O)[C@@H](N)CC(C)C)cc2c1[nH]c1ccccc12,1.1 µM,23 µM,8.2 µM,–,–,–,24.49 mg,–,–,–,–

Structure (SMILES),IC50 [1],IC50 [2],IC50 [3],Activity (Rattus norvegicus [4]),Activity (Rattus norvegicus [5]),IC50 [6],Activity (Rattus norvegicus [7]),Activity (Rattus norvegicus [8]),Activity (Rattus norvegicus [9]),Activity (Rattus norvegicus [10]),Activity (Rattus norvegicus [11])
Cc1nc(C(=O)NNC(=O)CN)cc2c1[nH]c1ccccc12,52.9 µM,53.3 µM,5.2 µM,–,–,–,23.7 mg,–,–,–,–
Cc1nc(C(=O)NNC(=O)[C@@H](NC(=O)OC(C)(C)C)[C@@H](C)O)cc2c1[nH]c1ccccc12,31.9 µM,531 µM,4.7 µM,22.87 mg,20.24 mg,–,–,–,–,–,–
CSCC[C@H](NC(=O)OC(C)(C)C)C(=O)NNC(=O)c1cc2c([nH]c3ccccc32)c(C)n1,52.9 µM,417 µM,21.7 µM,20.96 mg,18.55 mg,–,–,–,–,–,–
Cc1nc(C(=O)NNC(=O)[C@H](Cc2c[nH]c3ccccc23)NC(=O)OC(C)(C)C)cc2c1[nH]c1ccccc12,4.3 µM,21.7 µM,0.6 µM,21.52 mg,19.04 mg,–,–,–,–,–,–
Cc1nc(C(=O)NNC(=O)[C@H](C)N)cc2c1[nH]c1ccccc12,47.4 µM,58.9 µM,6.7 µM,–,–,–,24.39 mg,–,–,–,–
CC[C@H](C)[C@H](NC(=O)OC(C)(C)C)C(=O)NNC(=O)c1cc2c([nH]c3ccccc32)c(C)n1,1.4 µM,51.1 µM,2.4 µM,23.3 mg,20.62 mg,–,–,–,–,–,–
Cc1nc(C(=O)NNC(=O)[C@@H](N)CO)cc2c1[nH]c1ccccc12,52.9 µM,50.9 µM,9 µM,–,–,–,24.78 mg,–,–,–,–
c1ccc2c(c1)[nH]c1cnccc12 [NORHARMANE],–,–,–,–,–,130 µM,–,–,–,–,–
Cc1nc(C(=O)NNC(=O)CNC(=O)OC(C)(C)C)cc2c1[nH]c1ccccc12,348 µM,722 µM,20.7 µM,26.83 mg,23.74 mg,–,–,–,–,–,–
Cc1nc(C(=O)NNC(=O)[C@H](Cc2cn(C(=O)OC(C)(C)C)cn2)NC(=O)OC(C)(C)C)cc2c1[nH]c1ccccc12,7.7 µM,94.6 µM,4.8 µM,21.32 mg,18.87 mg,–,–,–,–,–,–
Cc1nc(C(=O)NNC(=O)[C@H](CC(N)=O)NC(=O)OC(C)(C)C)cc2c1[nH]c1ccccc12,507 µM,609 µM,19.7 µM,24.14 mg,21.36 mg,–,–,–,–,–,–
Cc1nccc2c1[nH]c1ccccc12 [HARMAN],–,–,–,–,–,130 µM,–,–,–,–,–
Cc1nc(C(=O)NNC(=O)[C@@H](N)CCCCN)cc2c1[nH]c1ccccc12,52.9 µM,58.9 µM,4.1 µM,–,–,–,23.3 mg,–,–,–,–
Cc1nc(C(=O)NNC(=O)[C@@H](N)CCC(=O)OCc2ccccc2)cc2c1[nH]c1ccccc12,64.3 µM,58.9 µM,2.3 µM,–,–,–,18.8 mg,–,–,–,–
Cc1nc(C(=O)NNC(=O)[C@H](CCC(=O)OCc2ccccc2)NC(=O)OC(C)(C)C)cc2c1[nH]c1ccccc12,362 µM,524 µM,6.3 µM,22.2 mg,19.65 mg,–,–,–,–,–,–
Cc1nc(C(=O)NNC(=O)[C@@H](N)C(C)C)cc2c1[nH]c1ccccc12,2 µM,20.8 µM,0.3 µM,–,–,–,18.3 mg,–,23.8 mg,27.12 mg,Dose-dependent effect
Cc1nc(C(=O)NNC(=O)[C@@H](N)CC(=O)OCc2ccccc2)cc2c1[nH]c1ccccc12,52.9 µM,81.7 µM,3.7 µM,–,–,–,23.23 mg,–,–,–,–
Cc1nc(C(=O)NNC(=O)[C@H](CCCCNC(=O)OC(C)(C)C)NC(=O)OC(C)(C)C)cc2c1[nH]c1ccccc12,106 µM,321 µM,3.4 µM,22.32 mg,19.75 mg,–,–,–,–,–,–
Cc1nc(C(=O)NNC(=O)[C@@H](N)Cc2ccc(O)cc2)cc2c1[nH]c1ccccc12,37.4 µM,74.6 µM,1.7 µM,–,–,–,18.56 mg,–,–,–,–
Cc1nc(C(=O)NNC(=O)[C@@H](N)CC(N)=O)cc2c1[nH]c1ccccc12,39.7 µM,65.8 µM,6.2 µM,–,–,–,23.97 mg,–,–,–,–
